In the RNAGym collection of RNA variant scans (doi:10.1101/gad.245936.114):
This sample holds only a part of the variants without activity.

B1: tRNA (parent)
chain: CUCUCGGUAGCCAAGUUGGUUUAAGGCGCAAGACUUUAAUUUAUCACUACGAAAUCUUGAGAUCGGGCGUUCGACUCGCCCCCGGGAGAUUUUUUCCUCGAGCAA

Variants of: B1
Assay: nonsense suppression (GFP-seq) (ratio to wild type); higher = more function; SUP4oc tRNA, yeast GFP reporter sort-seq
Outline: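 Raffinose/galactose medium with 80 mg/L adenine was used to grow yeast carrying genome-integrated tRNA variants (~3% random-mutation library), RFP, and a galactose-driven GFP ochre reporter. Cells went into GFP/RFP bins, which were Illumina-sequenced, and variants with ≥100 reads and ≥30 cells were scored. Nonsense suppression (GFPSEQ) is the per-bin median GFP/RFP weighted by estimated cell share and expressed relative to the unmutated parent tRNA.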

| Variant | nonsense suppression |
| --- | --- |
| U16G C82G | ≤ 0.026 |
| U16G U21G | 1.1 |
| U16G U21C | 0.905 |
| A13G C68U | 0.146 |
| A13U A24G | 0.96 |
| A13U A24U | 0.863 |
| A13U U21A U35C G84U | ≤ 0.026 |
| U16G A30G C64G | ≤ 0.026 |
| A13U C79A G84U | ≤ 0.026 |
| U16A C82U | 0.886 |
| U16C U21A U22G | 0.861 |
| G15U U35A U63C C68A | ≤ 0.026 |
| A14C G65A | ≤ 0.026 |
| U16G U57A C64U G66U G69A | ≤ 0.026 |
| A14C U21G A23C G69A U70A | ≤ 0.026 |
| U16A U17G | 1.16 |
| U16G A54U U63G | 0.278 |
| A14C C56G C72G G86A | ≤ 0.026 |
| A14U A33U C34G G59C | ≤ 0.026 |
| U16C A31G | 1.07 |
| U16C C82A G85A | ≤ 0.026 |
| G15U U17A U55C | ≤ 0.026 |
| U16C C68U | 1.03 |
| A14C A31C U58C C72A U76C C77G | ≤ 0.026 |

| Variant | nonsense suppression |
| --- | --- |
| G15A U21C C34G U35G U58A | ≤ 0.026 |
| U16C U63C C79U | 0.0784 |
| U16G C29U A89C | ≤ 0.026 |
| G15C U22G A23C | ≤ 0.026 |
| A14G A30G | 0.03 |
| A14G A30U | 0.0337 |
| A13U G61C | 0.191 |
| A13U G61U | 0.447 |
| A14G A54G | ≤ 0.026 |
| U16A A24C | 0.872 |
| A13G C29G G61U U70G | ≤ 0.026 |
| U16G A54C C81U | 0.0601 |
| A14U G18U A23U C27G | ≤ 0.026 |
| A14G G86U | ≤ 0.026 |
| A13G U21G C77G | ≤ 0.026 |
| A13G C80U | 0.0419 |
| U16G U63A | 1.09 |
| A13U A54C G66A A74C G86A | ≤ 0.026 |
| A14G G19A A31U G66C A74C G78U | ≤ 0.026 |
| U16G G85C | 0.0285 |
| U16G G85U | 1.06 |
| A13U U16A G85U | 0.173 |
| A13U C29U C81U | 0.0757 |
| U16C C27U | 0.137 |

| Variant | nonsense suppression |
| --- | --- |
| A13U U76C | 0.836 |
| G15A G61C | 0.034 |
| A14C G59A U70G | ≤ 0.026 |
| U16C U55C | 0.769 |
| U16C A23G G28U | ≤ 0.026 |
| U16C U21C | 1.03 |
| U16C G73A | 1.22 |
| A14U G66A | ≤ 0.026 |
| A14C C82U | ≤ 0.026 |
| A14C A31G A74U C80G | ≤ 0.026 |
| A13G A54C G69U G86U | ≤ 0.026 |
| U16C G61A U63A | 0.186 |
| A13U A54U | 0.728 |
| A14U A24C | 0.0284 |
| A14U G85U G88U | ≤ 0.026 |
| A13G A30G | 0.105 |
| G15C U22C G28C | ≤ 0.026 |
| A13U G85A | 1.2 |
| A13U C77U | 0.0452 |
| U16A G78U | 0.188 |
| A13G U20A | 0.0339 |
| U16G C27G | ≤ 0.026 |
| A14G G28U G78C | ≤ 0.026 |
| A13U A24G G61C | 0.0375 |

| Variant | nonsense suppression |
| --- | --- |
| A13U A62C | 0.029 |
| U16A A60G | 0.247 |
| U16C U17G | 1.07 |
| U16A G28A | 1.11 |
| G15C A87U | ≤ 0.026 |
| A13C U57A G66A | ≤ 0.026 |
| U16A A31G G86U | ≤ 0.026 |
| U16A A33G | 0.0423 |
| A14C U63G A87C | ≤ 0.026 |
| A14G U35C | ≤ 0.026 |
| U16A A30G | 0.312 |
| A13U U20A | 0.189 |
| A14C G59U | ≤ 0.026 |
| G15C U17G G19C G25U | ≤ 0.026 |
| G15A A24G C29G A60C | ≤ 0.026 |
| A14U A23G A62U G84A | ≤ 0.026 |
| G15A G26U U55A | ≤ 0.026 |
| A13G U21G | 0.026 |
| A13G U21C | 0.211 |
| A14G A31G | 0.0611 |
| U16G A60G | 0.39 |
| A13U C72G | 0.032 |
| G15A U76C | 0.0394 |
| G15C G65A | ≤ 0.026 |

| Variant | nonsense suppression |
| --- | --- |
| U16C U63C | 1.11 |
| A13G G61C | 0.0301 |
| A13U C29U | 0.751 |
| A13C U63C | 0.848 |
| A13C U63A | 1.17 |
| U16C C68A G88U | ≤ 0.026 |
| A14U G32C G88U | ≤ 0.026 |
| U16A A62G U76G | ≤ 0.026 |
| A13G A31G | 0.149 |
| A13U U57A G65A | ≤ 0.026 |
| U16C A31G U57C | 0.922 |
| U16A G65A G66A | ≤ 0.026 |
| U16A G61A | 0.819 |
| A14U U57G | ≤ 0.026 |
| A13G C27A C29G A33U U76C G86U | ≤ 0.026 |
| A14U G26A U57A | ≤ 0.026 |
| G15A U63G C75G | ≤ 0.026 |
| U16G G25C | 0.2 |
| U16G C34U | ≤ 0.026 |
| G15A G65A | ≤ 0.026 |
| A14G A33G G69C | ≤ 0.026 |
| A14G A24C A31G C56G | ≤ 0.026 |
| G15U U70A G85U | ≤ 0.026 |
| G15A A33G | 0.0395 |

| Variant | nonsense suppression |
| --- | --- |
| A14G A60G | 0.0456 |
| A13G U16A | 0.0391 |
| A13G U16G | 0.207 |
| A13U U21A | 0.803 |
| A13U U21G | 0.763 |
| A14G A74C | ≤ 0.026 |
| A13G G84C | ≤ 0.026 |
| U16G U17C C72A | 0.27 |
| G15U A24G G86C | ≤ 0.026 |
| U16A A54U | 1.06 |
| U16C G28A | 1.06 |
| A13U C27U G85A | 0.22 |
| G15U A23G G65C | ≤ 0.026 |
| G15C A33U G61A | ≤ 0.026 |
| A13U G78A | 0.179 |
| A13U G78U | 0.236 |
| A13U G78C | 0.0621 |
| A13U A23U | 0.0855 |
| U16A U22G C79U | 0.208 |
| A14U G61A | 0.0341 |
| A13U A31G | 1.22 |
| A13U A31U | 0.193 |
| A13G C75U | 0.305 |
| A13G C75A | 0.71 |

| Variant | nonsense suppression |
| --- | --- |
| U16G | 1 |
| U16A | 1 |
| U16C | 0.862 |
| U16A C29U | 0.186 |
| A14C G65C C80G A87C | ≤ 0.026 |
| U16A G85A | 1.03 |
| A13U A24G G26C G32C A89C | ≤ 0.026 |
| U16G A23G | 0.129 |
| G15A U57C G59C G78A | ≤ 0.026 |
| U16C G78A | 0.837 |
| U16C G78U | 0.454 |
| A13G G59U | ≤ 0.026 |
| G15A G28A C75A | 0.24 |
| A13C U57C | 0.0326 |
| A13U G86A | 0.0315 |
| U16A C34G U63C C77G G86C | ≤ 0.026 |
| A14U U20C A24G C75G | ≤ 0.026 |
| A14U U21A A24G A31C C56G G88A | ≤ 0.026 |
| G15C A23G G66A | ≤ 0.026 |
| G15A C80U | 0.167 |
| A13U U16C U63G | 0.18 |
| U16A G19C U70G C72G | ≤ 0.026 |
| G15C G18U U76G A87G | ≤ 0.026 |
